# Compounds with a hit are over-represented: about 2.8% of the library has one in this group of screens.
# SR-BI uptake up – activators of SR-BI mediated DiI-HDL uptake, primary screen, ldlA[mSR-BI] CHO cells, DiI fluorescence; 320,000 compounds, 0.096% hits; AID 504775, 2011; 3 h; 100 = double the neutral-control signal; activation, % at 12.5 µM;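 active means mean replicate activation of at least 60% and every replicate at or above 60%; inconclusive means mean or all-replicate condition met, but not both; inactive means mean below 60% and not all replicates reaching 60%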;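 further: 0% = median plate neutral-control signal and 100% = twice that signal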
#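 material = CHO ldlA[mSR-BI] cells | medium = Ham's F12 with 0.5% BSA, HEPES 25 mM, pH 7.4 | reagent = fluorescent DiI-HDL, 10 µg/mL final | compound dosing = single-point compound dose | incubation = 3 h, 37 °C | measured by = bottom-read fluorescence, 550/595 nm | measure = HDL uptake via cellular fluorescence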
# dFosB act – activators of delta FosB homodimer, primary screen, biochemical, fluorescence polarization, TAMRA-CDK5 oligo, single point; purified delta FosB; percent of positive-control signal above neutral wells; activation, % at 25 µM; 340,000 compounds, 0.99% hits; AID 493131, 2011;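 active means mean activation above about 17%, with every replicate also reaching it, limit read from the data, passing the limit was not always enough; inconclusive means only one of the two conditions met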
# CAL PDZ FP-1 – CAL PDZ peptide-binding inhibitors, primary screen, biochemical, fluorescence polarization, Cer-tagged CAL PDZ, HTS; purified CAL PDZ, TMR-peptide fluorescence polarization, 1 h; inhibition, % at 20 µM; 330,000 compounds, 0.02% hits; AID 504414, 2011;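 active means highest replicate inhibition of at least 40%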;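 further: plate controls were DMSO neutral control wells for no effect and unlabeled competitor peptide control wells for full effect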
#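 Control set: unlabelled peptide and DMSO controls / Material: purified CerCALP PDZ construct / Timing: 1 h incubation at room temperature before polarization reading / Doses: 20 µM, one dose / Detection: fluorescence polarization (mP)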
# SR-BI DiI inh – inhibitors of SR-BI mediated HDL lipid uptake, primary screen, ldlA[mSR-BI] cells, fluorescence, single point; Scavenger receptor class B member 1 (Mus musculus), Q61009; AID 488896, 2010; inhibition, % at 12.5 µM; 320,000 compounds, 0.96% hits; ldlA[mSR-BI] CHO cells, DiI-HDL uptake fluorescence, 3 h;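 active means mean replicate inhibition of at least 70% and a set share of replicates each scoring 70 or more; inconclusive means meets just one of the two criteria; inactive means fails both criteria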;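 further: 0% = median of neutral control wells and 100% = median of positive control wells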
# Target sequence (Q61009 whole entry, looked up): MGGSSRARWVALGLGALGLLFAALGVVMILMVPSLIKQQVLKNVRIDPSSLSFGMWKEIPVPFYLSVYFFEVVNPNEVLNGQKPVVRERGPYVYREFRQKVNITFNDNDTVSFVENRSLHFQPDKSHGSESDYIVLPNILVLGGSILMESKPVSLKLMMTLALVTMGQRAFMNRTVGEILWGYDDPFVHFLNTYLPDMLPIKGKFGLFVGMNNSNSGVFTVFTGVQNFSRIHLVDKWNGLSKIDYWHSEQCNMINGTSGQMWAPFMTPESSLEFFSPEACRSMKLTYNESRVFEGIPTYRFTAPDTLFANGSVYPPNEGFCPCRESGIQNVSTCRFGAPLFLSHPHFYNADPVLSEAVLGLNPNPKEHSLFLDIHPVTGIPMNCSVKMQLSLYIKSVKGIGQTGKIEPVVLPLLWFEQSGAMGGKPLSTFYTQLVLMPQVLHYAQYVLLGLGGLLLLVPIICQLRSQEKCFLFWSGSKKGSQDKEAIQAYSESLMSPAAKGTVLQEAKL
# CAL PDZ FP-2 – untagged CAL PDZ binding inhibitors, primary screen, biochemical, fluorescence polarization, HTS; Golgi-associated PDZ and coiled-coil motif-containing protein (Homo sapiens), Q9HD26; 300,000 compounds, 0.92% hits; inhibition, % at 24.9 µM; purified CAL PDZ, TMR-peptide fluorescence polarization, 1 h;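 active means mean inhibition of at least 30% with at least half of replicates also reaching 30%; inconclusive means no clear call, values can overlap the other calls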;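 further: 0% = DMSO neutral control and 100% = excess unlabeled competitor peptide PRC23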
# DiI quencher – quenches DiI-HDL fluorescence, an SR-BI assay artifact | shares compounds with SR-BI DiI inh | cell-free DiI-HDL fluorescence quenching, 30 min | AC50, µM (titrated, usually from 35 µM), inactives show at the top dose activity change, negative = quenching | 470 compounds, 20% hits | AID 540326;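 active means quenching, a falling signal, with AC50 below a set limit tied to the top valid dose, actives reach about 32 µM in these data; inconclusive means no clear call, values can overlap the other calls; inactive means rising signal, and the rest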
# The depositor's hits bear a star; i = inactive; ? = inconclusive; . = no result given.
SMILES,SR-BI uptake up,dFosB act,CAL PDZ FP-1,SR-BI DiI inh,CAL PDZ FP-2,others
CCN1/C(=C\C=C\C2=[N+](CC)c3ccccc3C2(C)C)C(C)(C)c2ccccc21,.,52*,-42,.,-68,
OC1(c2ccc(F)cc2)CCNC1 (centres undefined),34,11,0,-34,-4,
Cc1cccc(C(O)(C(=O)O)c2ccccc2)c1 (centres undefined),17,-12,-6,-17,-2,
O=C(NN=Cc1ccc(N(CCCl)CCCl)cc1)c1cc(=O)[nH]c(=O)[nH]1,22,-2,-1,-22,-6,
COc1ccc(Cn2c(O)c(C=NCCN3CCOCC3)c(=O)[nH]c2=O)cc1,20,-3,-1,-20,-3,
Cc1ccnc(NC(=O)CCCc2ccc(N(CCCl)CCCl)cc2)n1,7,-1,15,-7,51*,
COC(=O)C1=C(c2ccc(OC)c(OC)c2)C[C@@H]2CC[C@H]1N2C(=O)N1CCC(C)CC1,1,2,-4,-1,41*,
CC1CCCC(NC(=O)COC(=O)c2cn(C)c3ccccc23)C1C (centres undefined),5,-8,0,-5,0,
Cc1nc2ccc(Cl)cc2c(=O)n1-c1ccc([N+](=O)[O-])cc1,7,-6,.,-7,75*,
COc1ccc(Cn2c(O)c(/C=N/NC(=O)c3ccccc3)c(=O)[nH]c2=O)cc1,-81,-2,-2,81*,-5,
COc1ccccc1N1CCN(C2CCCN(C(=O)COc3ccccc3Cl)C2)CC1 (centres undefined),-36,-8,-2,36,.,
COc1ccc(Cn2c(O)c(/C=N/NC(=O)c3ccccc3O)c(=O)[nH]c2=O)cc1,-97,-4,-2,97*,0,
Cc1cc(C)c2c(c1)-c1cc(C)nn1C(c1cccnc1)N2 (centres undefined),0,-3,0,0,.,
COc1cc2c(cc1OC)-c1c(OC)c(OC)cc3c1C(C2)N(C)CC3 (centres undefined),-76,-8,0,76*,-2,
COC1=C(C)C(=O)C2=C(C1=O)C(CO)N1C(C#N)C3CC4C(C1C2N1CCOC41)N3C (centres undefined),-24,4,0,24,1,
O=C(N/N=C/c1c(O)n(CCc2ccccc2)c(=O)[nH]c1=O)c1ccccc1O,.,-14,-4,.,-2,
CCC(C#N)(CC)P(=S)(c1ccccc1)c1ccccc1,63*,-6,-2,-63,-1,
COC(=O)C1=C(c2ccc(OC)c(OC)c2)C[C@@H]2CC[C@H]1N2C(=O)N1CCOCC1,23,-15,0,-23,-1,
Cc1cccc(N2C(=O)NC(=O)/C(=C\c3ccc(N4CCOCC4)cc3)C2=O)c1,23,2,-1,-23,56*,
O=[N+]([O-])[N-][n+]1cnn(Cc2ccccc2)c1,11,1,-1,-11,.,
COC(=O)C1=C(c2ccc(F)cc2OCc2ccccc2)C[C@@H]2CC[C@H]1N2C(=O)N1CCCC1,14,-5,0,-14,-2,
CC1CN=C(Nc2ccc(F)c(Cl)c2)S1 (centres undefined),6,-4,0,-6,54*,
CNC1(c2ccc(F)cc2)CCCCC1,-72,2,0,?,-4,DiI quencher=-3%
CCOc1ccc(NC2=NCCCS2)cc1,.,-1,-1,.,4,
COc1ccc(Br)cc1CN1CCN(C(=O)Cc2ccccc2)CC1,725*,-11,-1,i,-2,
SMILES,SR-BI uptake up,dFosB act,CAL PDZ FP-1,SR-BI DiI inh,CAL PDZ FP-2,others
COc1ccc(Cn2c(O)c(/C=N/NC(=O)c3ccncc3)c(=O)[nH]c2=O)cc1,2,-4,1,-2,2,
CCn1c(O)c(/C=N/NC(=O)c2ccccc2)c(=O)[nH]c1=S,-38,1,0,38,74*,
COC(=O)C1=C(c2ccc(C(C)=O)cc2)C[C@@H]2CC[C@H]1N2C(=O)N1CCC(O)(c2ccc(Cl)cc2)CC1,-30,-11,-1,30,-1,
COc1cccc(CN2CCN(C(=O)COc3ccc4ccccc4c3)CC2)c1,-86,-6,-1,86*,8,
O=C(NN=Cc1ccc(N(CCCl)CCCl)cc1Cl)c1cccnc1,-80,-5,1,80*,2,
CC12CC(=O)C3C(CCC4CC(=O)C=CC43C)C1CCC2=O (centres undefined),5,0,-1,-5,0,
N#Cc1ccc(Nc2nc(-c3ccc(O)cc3O)cs2)cc1C(F)(F)F,-103,3,-1,103*,3,DiI quencher=4.3µM*
O=c1cccc2n1CC1CC2CN(S(=O)(=O)c2cc(Cl)ccc2Cl)C1 (centres undefined),16,-5,0,-16,-8,DiI quencher=-3%
O=C(N/N=C/c1c(O)n(CCc2ccccc2)c(=O)[nH]c1=O)c1ccncc1,-9,-3,-1,9,-5,
Cc1ccc(S(=O)(=O)N(C)C)cc1NC(=O)C(C)[N+]12CCN(CC1)CC2 (centres undefined),-11,-1,0,11,-2,
C[C@](N)(CCP(=O)(O)O)C(=O)O,-13,-2,1,13,0,
ClCCN(CCCl)c1ccc(C=NNc2ncccn2)cc1,-21,1,-2,21,-4,
Cc1ccc(C2=NCC(=O)N(CC(=O)N3CCCCC3)c3sc(C)c(C)c32)cc1,-88,-6,-2,88*,-1,
COc1cc(OC)c(OC)cc1CN1CCN(C(=O)COc2ccc3ccccc3c2)CC1,.,-9,-3,.,0,
Cc1ccc(OCCOc2cccc(C=C3C(=O)NC(=O)NC3=O)c2)cc1,36,-10,0,-36,-2,
O=C(N/N=C/c1c(O)n(Cc2ccccc2)c(=O)[nH]c1=O)c1ccccc1O,-117,-66,-2,117*,0,
Cc1nc2ccccc2c(=O)n1-c1ccc([N+](=O)[O-])cc1,-17,7,.,17,-3,
Cc1cc(N(CCCl)CCCl)ccc1C=NNC(=O)c1cccnc1,-89,-12,-1,89*,-1,
O=C(N/N=C/c1c(O)n(Cc2ccc(F)cc2)c(=O)[nH]c1=O)c1ccccc1O,-75,-9,-2,75*,0,

# Screens: PubChem BioAssay, Broad Institute
